Five compounds from ChEMBL document CHEMBL1136089, “Synthesis and in vitro activity of new methylenepiperidinyl and methylenepyrrolidinyl oxazolidinone antibacterial agents” (Bioorg Med Chem Lett, 2003) can be followed below.

The subject of data set [1] is Streptococcus pyogenes. Description: In vitro antibacterial activity against Streptococcus pyogenes C6003.
For data set [2], the system named is Staphylococcus aureus. Description: In vitro antibacterial against methicillin-susceptible Staphylococcus aureus (MSSA). Format: functional.
The next data set has as its system Enterococcus faecium. Description: In vitro antibacterial activity against vancomycin-resistant Enterococcus faecium C6487.
Data set [3] relates to Staphylococcus epidermidis. Description: In vitro antibacterial activity against Staphylococcus epidermis C2235. It counts as functional. An outline of the steps:
(§1)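 MIC by agar dilution on Mueller–Hinton agar, inoculum 10⁴ CFU/spot. Reported in μg/mL.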

Data set [4] deals with Staphylococcus epidermidis. Description: In vitro antibacterial activity against Staphylococcus epidermis ATCC 1228. It counts as functional. Put shortly: as §1
The test system of data set [5] is Staphylococcus aureus. Kind of data set: In vitro antibacterial activity against Staphylococcus aureus. Format: functional.
Data set [6] concerns Staphylococcus aureus. Description: In vitro antibacterial activity against ciprofloxacin-resistant Staphylococcus aureus (CRSA). It counts as functional.
The subject of data set [7] is Enterococcus faecalis. Description: In vitro antibacterial activity against Enterococcus faecalis C6301 (E. f. 1). Format: functional. An outline of the steps: as §1
Data set [8] relates to Staphylococcus aureus. Kind of data set: In vitro antibacterial activity against methicillin-resistant Staphylococcus aureus (MRSA). Format: functional.
The test system of data set [9] is Enterococcus faecalis. Description: In vitro antibacterial activity against Enterococcus faecalis C6291 (E. f. 1). Format: functional. An outline of the steps:
as §1

Data set [10] concerns Streptococcus pyogenes. Description: In vitro antibacterial activity against Streptococcus pyogenes ATTCC8668.
A short description of data set [11]: Area under curve was determined in male rat. Conditions: in vivo. It counts as ADME, organism-based. Put shortly: (§2)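 Single oral dose of 15 mg/Kg to rats, with compound dissolved in 50% PEG solution.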
Data set [12] can be described thus: Tmax in male rat. It counts as ADME, organism-based. Conditions: in vivo. Put shortly: as §2
Data set [13] is described as follows: Cmax in male rat. It counts as ADME, organism-based. Conditions: in vivo. Put shortly: as §2
Data set [14] in a line: Half-life in male rat. Conditions: in vivo. Format: ADME, organism-based. An outline of the steps: as §2
The nature of data set [15]: In vivo activity against Staphylococcus aureus when administered orally for 1 hr in rat at a dose of 15 mg/kg. Format: ADME, organism-based. Details: dose 15 mg/kg, route oral. Conditions: po.

In brackets after ≈: the same amount, converted by molar mass.

For `CC(=O)C=C1CCN(c2ccc(N3C[C@H](CNC(C)=O)OC3=O)cc2F)CC1`, the MIC (usually the lowest concentration found to suppress growth) was determined as 16 mg/L (≈ 41.1 µM) in the data set on Streptococcus pyogenes [1]; 16 mg/L (≈ 41.1 µM) with Staphylococcus aureus [2]; 8 mg/L (≈ 20.5 µM) against Enterococcus faecium; 8 mg/L (≈ 20.5 µM) in data set [3]; 1 mg/L (≈ 2.57 µM) in data set [4]; 8 mg/L (≈ 20.5 µM) in the data set with Staphylococcus aureus [5]. In addition, the MIC against Staphylococcus aureus [6] turned out to be 16 mg/L (≈ 41.1 µM); against Enterococcus faecalis [7] it was 8 mg/L (≈ 20.5 µM); with Staphylococcus aureus [8], 16 mg/L (≈ 41.1 µM); in the data set with Enterococcus faecalis [9], 16 mg/L (≈ 41.1 µM); with Streptococcus pyogenes [10], 0.25 mg/L (≈ 0.642 µM).

As to `CC(=O)NC[C@H]1CN(c2ccc(N3CCC(=CC#N)CC3)c(F)c2)C(=O)O1`, in data set [11], the AUC – broadly, the area under the concentration-time curve, a measure of exposure – was 6.81 µg·h/mL. For the same compound, in data set [12], the Tmax – broadly, the time at which the peak concentration occurs – was 0.5 h. In addition, the MIC worked out at 2 mg/L (≈ 5.37 µM) in the data set with Streptococcus pyogenes [1]; 4 mg/L (≈ 10.7 µM) against Staphylococcus aureus [2]; 4 mg/L (≈ 10.7 µM) with Enterococcus faecium; 1 mg/L (≈ 2.69 µM) in [3]; 0.5 mg/L (≈ 1.34 µM) in [4]; 2 mg/L (≈ 5.37 µM) against Staphylococcus aureus [5]. Further, the MIC is 2 mg/L (≈ 5.37 µM) against Staphylococcus aureus [6]; 2 mg/L (≈ 5.37 µM) with Enterococcus faecalis [7]; 1 mg/L (≈ 2.69 µM) against Staphylococcus aureus [8]; 2 mg/L (≈ 5.37 µM) against Enterococcus faecalis [9]; 0.5 mg/L (≈ 1.34 µM) against Streptococcus pyogenes [10]. In addition, the peak level in data set [13] (Cmax) was 1.32 µg/mL. Moreover, in data set [14], the half-life – broadly, the time in which the quantity being followed falls by half – is 8.14 h.

Regarding `CC(=O)NC[C@H]1CN(c2ccc(N3CCC(=Cc4cc(-c5csnc5C)no4)CC3)c(F)c2)C(=O)O1`, the MIC in the data set with Streptococcus pyogenes [1] stood at 8 mg/L (≈ 15.6 µM); with Staphylococcus aureus [2], 16 mg/L (≈ 31.3 µM); against Enterococcus faecium, 4 mg/L (≈ 7.82 µM); in data set [3], 4 mg/L (≈ 7.82 µM); in [4], 2 mg/L (≈ 3.91 µM); in the data set with Staphylococcus aureus [5] it was 16 mg/L (≈ 31.3 µM). Besides, the MIC against Staphylococcus aureus [6] was determined as 8 mg/L (≈ 15.6 µM); with Enterococcus faecalis [7], 8 mg/L (≈ 15.6 µM); against Staphylococcus aureus [8] it was 8 mg/L (≈ 15.6 µM); with Enterococcus faecalis [9] it was 8 mg/L (≈ 15.6 µM); in the data set with Streptococcus pyogenes [10], 2 mg/L (≈ 3.91 µM).

Consider `CCOC(=O)C(Cl)=C1CCN(c2ccc(N3C[C@H](CNC(C)=O)OC3=O)cc2F)CC1`, for which the MIC with Streptococcus pyogenes [1] worked out at 8 mg/L (≈ 17.6 µM); in the data set with Staphylococcus aureus [2] it was 8 mg/L (≈ 17.6 µM); against Enterococcus faecium, 4 mg/L (≈ 8.81 µM); in data set [3] it was 4 mg/L (≈ 8.81 µM); in [4] it was 2 mg/L (≈ 4.41 µM); in the data set with Staphylococcus aureus [5], 32 mg/L (≈ 70.5 µM). Also, the MIC came out at 16 mg/L (≈ 35.3 µM) in the data set on Staphylococcus aureus [6]; 2 mg/L (≈ 4.41 µM) with Enterococcus faecalis [7]; 16 mg/L (≈ 35.3 µM) against Staphylococcus aureus [8]; 4 mg/L (≈ 8.81 µM) against Enterococcus faecalis [9]; 2 mg/L (≈ 4.41 µM) against Streptococcus pyogenes [10].

As for `CC(=O)NC[C@H]1CN(c2ccc(N3CCOCC3)c(F)c2)C(=O)O1` [LINEZOLID], in [11], the AUC worked out at 4.24 µg·h/mL. Also, in data set [12], the Tmax is 0.333 h. Also, in [15], the half-life is 3.09 h. Moreover, in data set [13], the Cmax (usually the peak of the concentration-time curve) amounted to 1.39 µg/mL. Moreover, the MIC came out at 2 mg/L (≈ 5.93 µM) in data set [3], 0.5 mg/L (≈ 1.48 µM) in data set [4] and 0.5 mg/L (≈ 1.48 µM) against Streptococcus pyogenes [10].
